The text below walks through data of ChEMBL document CHEMBL1126202, “Dual-action penems and carbapenems” (J Med Chem, 1992).

≈ marks a conversion by molar mass, not a printed value.

For series [1], the system named is Escherichia coli. The series is described as follows: In vitro antibacterial activity against Escherichia coli 257. In kind it is functional.
Series [2] deals with Escherichia coli. The series is described as follows: In vitro antibacterial activity against Escherichia coli TEM-1 (constitutive beta-lactamase producer). In kind it is functional. The method, boiled down: (§1)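 MIC was determined by agar dilution on Mueller-Hinton agar. Serial 2-fold aqueous dilutions were diluted 10-fold in agar to give final concentrations of 128 to 0.0156 μg/mL. Plates were inoculated by Steers replicator with overnight broth cultures diluted 100-fold.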

Another series has as its system Enterobacter cloacae. The series is described as follows: In vitro antibacterial activity against enterobacter cloacae P99 (constitutive beta-lactamase producer). In kind it is functional. The method, boiled down: as §1
The test system of series [3] is Klebsiella pneumoniae. The series is described as follows: In vitro antibacterial activity against klebsiella pneumoniae A. The format is functional. In a few lines: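 Agar-dilution MIC on Mueller-Hinton agar. Serial 2-fold dilutions were made in water, giving final agar concentrations of 128 to 0.0156 μg/mL. Inoculum was an overnight broth culture diluted 100-fold, applied with a multipoint replicator.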

The subject of a further series is Proteus mirabilis. The series is described as follows: In vitro antibacterial activity against Proteus mirabilis 90. In kind it is functional. In a few lines:
(§2)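 Proteus MICs were determined by agar dilution on Mueller-Hinton agar containing 3% agar. Serial 2-fold dilutions gave final concentrations of 128 to 0.0156 μg/mL. Plates were replicator-inoculated with 100-fold-diluted overnight broth cultures.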

The test system of series [4] is Pseudomonas aeruginosa. Briefly: In vitro antibacterial activity against Ps. aeruginosa 18SH (constitutive beta-lactamase producer). The format is functional. In a few lines:
as §1

For series [5], the system named is Pseudomonas aeruginosa. The series is described as follows: In vitro antibacterial activity against Pseudomonas aeruginosa 8780. In kind it is functional. In a few lines:
as §1

The subject of another series is Proteus vulgaris. Briefly: In vitro antibacterial activity against proteus vulgaris ATCC 6380 (constitutive beta-lactamase producer). In kind it is functional. The method, boiled down: as §2
The test system of series [6] is Staphylococcus aureus. The series is described as follows: In vitro antibacterial activity against Staphylococcus aureus 67(methicillin resistant). The format is functional. The method, boiled down:
(§3)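 MIC by agar dilution on Mueller-Hinton agar. Compounds were serially 2-fold diluted in water, final 128 to 0.0156 μg/mL in agar. Inoculum: overnight broth culture diluted 100-fold, applied with a Steers replicator.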

The subject of series [7] is Staphylococcus aureus. Briefly: (§4) In vitro antibacterial activity against Staphylococcus aureus 753 (constitutive beta-lactamase producer). In kind it is functional. In a few lines:
as §3

For another series, the system named is Streptococcus pyogenes. Briefly: In vitro antibacterial activity against Streptococcus pyogenes 4. The format is functional. In a few lines:
(§5)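 Streptococcal MICs were determined by agar dilution on brain heart infusion agar supplemented with 20 units/mL bovine liver catalase. Final concentrations were 128 to 0.0156 μg/mL from 2-fold dilutions. Inocula were overnight broth cultures diluted 100-fold, applied by Steers replicator.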

The test system of series [8] is Serratia marcescens. The series is described as follows: In vitro antibacterial activity against serratia marcescens SM (constitutive beta-lactamase producer). In kind it is functional. The method, boiled down: as §1
Series [9] relates to Staphylococcus aureus. Briefly: In vitro antibacterial activity against staphylococcus aureus smith. In kind it is functional. The method, boiled down: as §1
The test system of series [10] is Streptococcus pneumoniae. Briefly: In vitro antibacterial activity against streptococcus pneumoniae 6301. The format is functional. In a few lines: as §5
The test system of series [11] is Citrobacter freundii. Briefly: In vitro antibacterial activity against citrobacter freundii BS-16 (constitutive beta-lactamase producer). The format is functional. In a few lines: as §1
Series [12] is described as follows: Stability in pH 7.4 phosphate buffer at 37 degree C. In kind it is physicochemical. The method, boiled down:
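Compounds were held in pH 7.4 phosphate buffer at 37 °C and monitored by reverse-phase HPLC on a PRP-1 column with UV detection at 275–286 nm. The mobile phase was 0.01 M tetradecyltrimethylammonium bromide in pH 8.2 phosphate/acetonitrile. Product-peak decline was followed to at least 50%, and half-life was taken from semilogarithmic plots.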

In series [13] the test system is Escherichia coli. The series is described as follows: In vitro antibacterial activity against Escherichia coli 25922. The format is functional. The method, boiled down: as §1
Series [14] concerns Staphylococcus aureus. Described as §4. In kind it is functional. The method, boiled down:
as §1
This is another data set of the same source.

Series [15] concerns Escherichia coli. The series is described as follows: Effect on replication DNA biosynthesis in Escherichia coli H560 (permeabilised cells). The format is functional, organism-based. The method, boiled down: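 Toluene-permeabilized E. coli H560 cells were used. Replicative DNA synthesis was measured as ATP-dependent [3H]thymidine incorporation into trichloroacetic acid-insoluble material. IC50 is the concentration giving 50% inhibition.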

The test system of series [16] is Escherichia coli. Briefly: In vitro antibacterial activity against Escherichia coli UB1005 (nalidixic acid-resistant strain). The format is functional. The method, boiled down:
as §1

In the next series the test system is Bacteroides fragilis. The series is described as follows: In vitro antibacterial activity against Bacteroides fragilis S2. The format is functional. In a few lines: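 Anaerobic MICs were determined in microtiter plates in Schaedler's broth supplemented with coenzyme I and hemin. Incubation was under an oxygen-free hydrogen-carbon dioxide atmosphere.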
Series [17] has as its system Citrobacter freundii. Briefly: In vitro antibacterial activity against Citrobacter freundii BS-16 (constitutive beta-lactamase producer). In kind it is functional. The method, boiled down: as §1
Series [18] deals with Klebsiella pneumoniae. Briefly: In vitro antibacterial activity against Klebsiella pneumoniae A. In kind it is functional. In a few lines: as §1
For series [19], the system named is Serratia marcescens. Briefly: In vitro antibacterial activity against Serratia marcescens SM (constitutive beta-lactamase producer). In kind it is functional. In a few lines:
as §1

Series [20] relates to Streptococcus pneumoniae. The series is described as follows: In vitro antibacterial activity against Streptococcus pneumoniae 6301. In kind it is functional. In a few lines: as §5
Series [21] relates to Bacteroides thetaiotaomicron. The series is described as follows: In vitro antibacterial activity against Bacteroides thetaiotaomicron 62B.
Series [22] deals with Bacteroides thetaiotaomicron. Briefly: microbe, parasite or virus in culture.

With `C[C@@H](O)[C@H]1C(=O)N2C(C(=O)[O-])=C(CO)[C@H](C)[C@H]12.[K+]`, the MIC against Escherichia coli [1] was found to be 0.5 µg/mL; against Escherichia coli [2], 0.5 µg/mL; in the series on Enterobacter cloacae it was 0.5 µg/mL; with Klebsiella pneumoniae [3] it was 0.5 µg/mL; against Proteus mirabilis, 1 µg/mL; against Pseudomonas aeruginosa [4], 16 µg/mL. Besides, the MIC against Pseudomonas aeruginosa [5] was found to be 32 µg/mL; in the series on Proteus vulgaris, 0.5 µg/mL; against Staphylococcus aureus [6], 32 µg/mL; against Staphylococcus aureus [7], 32 µg/mL; with Streptococcus pyogenes, 0.0625 µg/mL; against Serratia marcescens [8], 1 µg/mL. The MIC in the series with Staphylococcus aureus [9] turned out to be 0.125 µg/mL; against Streptococcus pneumoniae [10] it was 0.0625 µg/mL; against Citrobacter freundii [11], 0.5 µg/mL.
Broadly, the half-life is the time in which the quantity being followed falls by half. Low readings indicate fast loss, high ones slow loss. In general, IC50 refers to the concentration that gives 50% inhibition. `O=C([O-])C1=C(COC(=O)N2CCN(c3cc4c(cc3F)c(=O)c(C(=O)O)cn4C3CC3)CC2)SC2CC(=O)N12.[Na+]` (stereo unspecified) gave a half-life in series [12] of 16 h. The MIC in the series on Escherichia coli [13] amounted to 0.25 µg/mL; in the series on Escherichia coli [1] it was 0.25 µg/mL; against Escherichia coli [2], 0.125 µg/mL; against Enterobacter cloacae it was 0.125 µg/mL; in the series on Klebsiella pneumoniae [3] it was 0.25 µg/mL; in the series on Proteus mirabilis it was 1 µg/mL. The MIC with Pseudomonas aeruginosa [4] turned out to be 4 µg/mL; against Pseudomonas aeruginosa [5] it was 16 µg/mL; against Proteus vulgaris it was 0.25 µg/mL; against Staphylococcus aureus [6] it was 1 µg/mL; in the series on Staphylococcus aureus [14], 2 µg/mL; against Streptococcus pyogenes, 0.125 µg/mL. The MIC against Serratia marcescens [8] stood at 0.25 µg/mL; against Staphylococcus aureus [9], 1 µg/mL; against Streptococcus pneumoniae [10] it was 0.125 µg/mL; in the series on Citrobacter freundii [11] it was 0.25 µg/mL; with Escherichia coli [16], 2 µg/mL. Moreover, inhibition with Escherichia coli [15] was half-maximal at 2 µg/mL (IC50).
On to `O=C(O)c1cn(C2CC2)c2cc(N3CCNCC3)c(F)cc2c1=O` [CIPROFLOXACIN], for which the MIC in the series on Bacteroides fragilis came out at 4 µg/mL (≈ 12.1 µM); in the series with Citrobacter freundii [17] it was 0.0313 µg/mL (≈ 0.0945 µM); with Escherichia coli [2], 0.0156 µg/mL (≈ 0.0471 µM); with Klebsiella pneumoniae [18], 0.25 µg/mL (≈ 0.754 µM); in the series with Proteus mirabilis, 0.0625 µg/mL (≈ 0.189 µM); with Staphylococcus aureus [6] it was 0.5 µg/mL (≈ 1.51 µM). Further, the MIC against Staphylococcus aureus [14] was 0.25 µg/mL (≈ 0.754 µM); in the series on Streptococcus pyogenes, 0.5 µg/mL (≈ 1.51 µM); against Serratia marcescens [19], 0.0313 µg/mL (≈ 0.0945 µM); against Streptococcus pneumoniae [20] it was 1 µg/mL (≈ 3.02 µM); in [21] it was greater than 128 µg/mL; in [22], 0.25 µg/mL (≈ 0.754 µM).
